UBC13 polyUb – UBC13 polyubiquitin chain formation inhibitors, primary screen, biochemical, TR-FRET, uHTS; Ubiquitin-conjugating enzyme E2 N (Homo sapiens), P61088; inhibition, % at 20 µM; 330,000 tested, 0.47% active; AID 485273, 2010; in the data active = inhibition above about 45%, passing the limit was not always enough
Target sequence (P61088 whole entry, looked up): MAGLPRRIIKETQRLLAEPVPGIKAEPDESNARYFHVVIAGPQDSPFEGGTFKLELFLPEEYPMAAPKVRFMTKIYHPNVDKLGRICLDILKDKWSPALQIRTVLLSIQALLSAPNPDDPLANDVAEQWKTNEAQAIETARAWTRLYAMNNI
MEKK2mut PB1 HTS – MEK5 binding signal on mutant MEKK2 PB1, primary screen, biochemical, multiplex bead flow cytometry, Alexa488-MEK5. percent response, % at 10 µM. 290,000 tested, 0.35% active. Alexa488-MEK5 binding to MEKK2 mutant; in the data active = percent response above about 24%, passing the limit was not always enough
UCH37 inh – inhibitors of human UCH37 deubiquitinase, primary screen, biochemical, Ub-AMC cleavage, fluorescence | Ubiquitin carboxyl-terminal hydrolase isozyme L5 (Homo sapiens), Q9Y5K5 | purified proteasome/UCH37 | inhibition, % (no concentration beside the values) | 330,000 tested, 0.33% active | AID 588478, 2011;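 active = mean inhibition over replicate wells above about 20%, limit read from the data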;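 note: 0% = compound-free wells with enzyme and 100% = wells lacking proteasome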
Target sequence (Q9Y5K5 whole entry, looked up): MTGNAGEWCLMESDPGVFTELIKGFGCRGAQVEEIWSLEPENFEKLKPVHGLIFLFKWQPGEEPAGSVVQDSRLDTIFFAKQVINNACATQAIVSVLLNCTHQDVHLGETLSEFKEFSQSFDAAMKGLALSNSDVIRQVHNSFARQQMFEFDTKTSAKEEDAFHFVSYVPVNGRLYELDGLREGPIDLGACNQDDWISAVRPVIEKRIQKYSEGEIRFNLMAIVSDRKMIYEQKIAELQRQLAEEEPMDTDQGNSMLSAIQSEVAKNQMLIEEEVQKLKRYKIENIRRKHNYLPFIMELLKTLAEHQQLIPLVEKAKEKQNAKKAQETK
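Test system – human UCH37 enzyme supplied as purified proteasome complex · Incubation – 30 min preincubation with enzyme, 25 min cleavage at room temperature · Detection – AMC fluorescence from Ub-AMC cleavage, excitation 355 nm, emission 460 nm · Benchmarks – no-proteasome wells (full inhibition) and compound-free wells (no inhibition)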
MEKK3 PB1 HTS – modulators of MEKK3-MEK5 PB1 binding, primary screen, biochemical, wildtype MEKK3, multiplex bead flow cytometry, Alexa488-MEK5; Mitogen-activated protein kinase kinase kinase 3 (Homo sapiens), Q99759; bead-based flow cytometry, Alexa488-MEK5 binding to MEKK3; actives lie on both sides; 0 = blocked by unlabeled MEK5, 100 = vehicle; binding response (% of control), % at 10 µM; 290,000 tested, 1.4% active; AID 1529, 2009;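 active = binding response more than 3 SD above or below the average of its plate-row segment, actives on both sides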;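 note: Alexa488 bead fluorescence after subtracting the streptavidin-only scavenger bead signal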
MEKK2 WT-MEK5 – modulators of MEK5 binding to wildtype MEKK2, primary screen, biochemical, multiplex bead flow cytometry, Alexa488-MEK5; Mitogen-activated protein kinase kinase kinase 2 (Homo sapiens), Q9Y2U5; Alexa488-MEK5 binding to MEKK2 WT; actives lie on both sides; binding response (% of control), % at 10 µM; 290,000 tested, 1.1% active; in the data active = binding response below about 67% or above about 130%
Apaf-1 inh – inhibitors of human Apaf-1 apoptosome, primary screen, biochemical, DEVD-Rh110 fluorescence, uHTS. Apoptotic protease-activating factor 1 (Homo sapiens), O14727. reconstituted apoptosome caspase-3 activity. inhibition, % at 20 µM. 330,000 tested, 0.71% active; active = inhibition of at least 40% at 20 µM;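 note: plate controls were DMSO wells for no effect and DEVD-CHO caspase inhibitor wells for full effect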
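Material: biochemical Apaf-1 apoptosome reconstitution. Medium: Hepes buffer, pH 7.5. Also added: cytochrome c activation, bis-DEVD rhodamine 110 substrate. Timing: 30 min compound preincubation, 50 min activation, room temperature. Measured by: rhodamine 110 fluorescence at Ex 480/Em 540 nm.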
MEKK2wt confirm – modulators of MEK5 binding to wildtype MEKK2, confirmation, biochemical, single concentration, multiplex bead flow cytometry; Alexa488-MEK5 binding to MEKK2 WT; actives lie on both sides; binding response (% of control), % at 10 µM; shares compounds with MEKK3 PB1 HTS; AID 1892, 2009; 5,900 tested, 2.4% active; in the data active = binding response below about 16% or above about 210%; inactive = in between
MEKK2mut-MEK5 – mutant MEKK2 PB1-MEK5 binding signal retest – biochemical, single concentration, multiplex bead flow cytometry, confirmation; 5,900 tested, 2% active; AID 1893, 2009; shares compounds with MEKK3 PB1 HTS; percent response, % at 10 µM; Alexa488-MEK5 binding to MEKK2 mutant; in the data active = percent response mostly above about 71%, no sharp cut-off; inactive = mostly below about 38%;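 note: higher means compound restores mutant binding toward wildtype level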
MEKK3 confirm – MEKK3 wild-type PB1 binding to MEK5, inhibitors, confirmation, biochemical, bead multiplex flow cytometry, single concentration, wildtype. Alexa488-MEK5 binding to MEKK3; active compounds read low. shares compounds with MEKK3 PB1 HTS. binding response (% of control), % at 10 µM. 5,900 tested, 1.8% active;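 active = binding response below 72% of control, or above a set upper limit, though filed actives all read lower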;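 note: 100% = DMSO only wells and 0% = binding blocked by excess unlabeled MEK5; lower values mean stronger disruption of MEK5 binding to MEKK3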
Casp3 counter – CASP3 inhibitor validation, counterassay for project on UBE2N polyubiquitination blockers, biochemical, one dose | 1,400 tested, 4% active | shares compounds with UBC13 polyUb | Recombinant caspase-3, Caspase-Glo 3/7 luminescence, 60 min | inhibition, % at 20 µM;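 active = mean inhibition across replicates above about 26%, limit read from the data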;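 note: plate controls were DMSO with caspase-3 for no effect and DMSO wells lacking enzyme for full effect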
UBC13 confirm – UBC13 polyubiquitination inhibitors, single-point retest, confirmation, biochemical, TR-FRET, single concentration; shares compounds with UBC13 polyUb; 1,400 tested, 68% active; AID 488859, 2010; inhibition, % at 10 µM; in the data active = inhibition above about 45%
Numbers without * were called inactive; . = no result shown; [ ] = another dose, or the depositor's remark. Sampled rows, rich in hits. Any-hit rate of the full collection: about 3%.

SMILES | UBC13 polyUb | MEKK2mut PB1 HTS | UCH37 inh | MEKK3 PB1 HTS | MEKK2 WT-MEK5 | Apaf-1 inh | MEKK2wt confirm | MEKK2mut-MEK5 | MEKK3 confirm | Casp3 counter | UBC13 confirm
COc1ccc(C(c2nnnn2CC2CCCO2)N2CCC(C(N)=O)CC2)cc1 (stereo not given) | 4 | -2 | 2 | 98 | 103 | -4 | . | . | . | . | .
Cc1ccc(-c2nn(-c3ccccc3)cc2CSC(=N)N)cc1 | 45* | 52* | . | 113 | 205* | 25 | 141 | 13 | 82 | 1 | 48*
O=C(CCCCCN1C(=O)c2cccc3cccc(c23)C1=O)NCc1cccnc1 | 76* | -44 | -66 | 49*[inhibitor] | 51 | -6 | 105 | 6 | 105 | -3 | 58*
Cc1ccc(-c2nnnn2-c2ccc(C)cc2)cc1 | 0 | -84 | 0 | 2.0*[inhibitor] | 1.0*[inhibitor] | 2 | 105 | 11 | 103 | . | .
CN(Cc1ccccc1)CC(O)COc1ccc(CNCCc2ccncc2)cc1 (stereo not given) | -2 | -3 | 1 | 100 | 115 | -13 | . | . | . | . | .
CC(=O)Nc1ccccc1OCC(=O)N(Cc1ccccc1)C(C)C | -7 | 13 | 0 | 99 | 106 | 1 | . | . | . | . | .
Cc1nc(C)c(NC(=O)N2CCc3ccccc32)cc1NC(=O)N1CCc2ccccc21 | 10 | 6 | 6 | 99 | 100 | 17 | . | . | . | . | .
COc1cc(C(CCN2CCCC(C)C2)c2c(OC)cc(OC)c3c2OC(=O)CC3c2ccc(N(C)C)cc2)cc(OC)c1OC (stereo not given) | 45* | 14 | -1 | 96 | 136* | 26 | 136 | 16 | 100 | -1 | 24
COc1ccccc1Nc1nc2nonc2nc1N1CCCCC1C (stereo not given) | 2 | -3 | 5 | 99 | 97 | 5 | . | . | . | . | .
CC(CC(=O)N1CCN(C=O)CC1)=NNC(=O)c1ccc([N+](=O)[O-])cc1 | . | . | 4 | . | . | . | . | . | . | . | .
O=c1c2ccccc2nc(SCc2cc(F)ccc2F)n1C1CCCC1 | -6 | 3 | 2 | 103 | 105 | 0 | . | . | . | . | .
CC[C@@H](C)[C@H](CN[C@H](CNC)C(C)C)NC[C@@H](C)c1ccc(CC(C)C)cc1 | 89* | 22 | 3 | 111 | 185* | 9 | 176 | 71* | 118 | -2 | 72*
